ChEMBL document CHEMBL4680078, “Inhibitors of the Cysteine Synthase CysM with Antibacterial Potency against Dormant Mycobacterium tuberculosis” (J Med Chem, 2016)
pKd: −log10 of the molar value. Active and inactive are the calls of the source. The calls are words filed in the database; no cut-off is given here.

Tests used:
[1] = Binding affinity to Mycobacterium tuberculosis CysM expressed in Escherichia coli strain BL21 (DE3) incubated for 5 mins by PLP fluorescence-based screening assay; settings: for pKd: read-out: Kd
In short: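 Binding measured by the rise in fluorescence emission of the enzyme-bound PLP cofactor on ligand binding, using recombinant CysM at 2 µM. Kd obtained by fitting the ligand concentration dependence to a 1:1 binding-site model. Affinities approaching sub-µM are limited by protein concentration.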

[2] = tested on: Mycobacterium tuberculosis; experiment: Inhibition of Mycobacterium tuberculosis CysM expressed in Escherichia coli strain BL21 (DE3) assessed as apparent first-order rate constant for the formation of the alpha-aminoacrylate intermediate at 100 uM incubated for 5 mins in presence of OPS by spectrophotometry
In short: (§1)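 Orthogonal activity assay with recombinant CysM, following formation of the α-aminoacrylate intermediate in the first half-reaction with OPS. Apparent first-order rate constants (kobs) determined. Only residual activities below 20% are reliably quantified; >20% remaining activity is reported as a limit.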

[3] = tested on: HepG2; experiment: Cytotoxicity in human HepG2 cells assessed as reduction in cell viability at 10 uM incubated for 72 hrs by Cell-titer-Glo assay; assay type: cell-based; settings: hepg2, 72 h
[4] = tested on: SH-SY5Y; experiment: Cytotoxicity in human SH-SY5Y cells assessed as reduction in cell viability at 10 uM incubated for 72 hrs by Cell-titer-Glo assay; assay type: cell-based
[5] = tested on: J774.A1; experiment: Cytotoxicity in mouse J774.A1 cells assessed as reduction in cell viability at 10 uM incubated for 72 hrs by Cell-titer-Glo assay; assay type: cell-based; settings: j774.a1, 72 h
[6] = tested on: THP-1; experiment: Cytotoxicity in human THP-1 cells assessed as reduction in cell viability at 10 uM incubated for 72 hrs by Cell-titer-Glo assay; assay type: cell-based; settings: thp-1, 72 h
[7] = tested on: Mycobacterium tuberculosis; experiment: Antimycobacterial activity against Mycobacterium tuberculosis H37Rv assessed as inhibition of microbial growth incubated for 5 days by alamar blue assay; assay type: functional; settings: 120 h, time 5 day
[8] = tested on: Mycobacterium tuberculosis; experiment: Inhibition of Mycobacterium tuberculosis CysM expressed in Escherichia coli strain BL21 (DE3) assessed as reduction in amino-acrylate intermediate formation by measuring residual enzyme activity at 100 uM incubated for 5 mins in presence of OPS by spectrophotometry; in short: as §1
[9] = tested on: Mycobacterium tuberculosis; experiment: Antimycobacterial activity against Mycobacterium tuberculosis H37Rv grown under nutrient starvation condition assessed as reduction in nonreplicating cells count incubated for 7 days at 10 ug/ml; assay type: functional; settings: for Activity: dose 10.0 µg/ml, time 7.0 day
[10] = Binding affinity to Mycobacterium tuberculosis CysM by ITC analysis
[11] = tested on: Mycobacterium tuberculosis; experiment: Bactericidal activity against Mycobacterium tuberculosis H37Rv grown under nutrient starvation condition assessed as reduction in nonreplicating cells count incubated for 7 days at 10 ug/ml in presence of 0.2 mM cysteine; assay type: functional, organism-based; settings: dose 10.0 µg/ml, time 7.0 day
In short: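 Nutrient-starved, nonreplicating H37Rv culture exposed to compound at 10 µg/ml alongside added L-cysteine (series 0.0, 0.05, 0.2, 0.5 mM) and an untreated control. Viable bacteria counted by most probable number (MPN) assay. Run in triplicate.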

[12] = Binding affinity to Mycobacterium tuberculosis CysK2 by PLP fluorescence-based screening assay
[13] = Stability in presence of cysteine assessed as compound degradation incubated for 24 hrs by mass-spectrometry; assay type: physicochemical
[14] = tested on: Mycobacterium tuberculosis; experiment: Selectivity index, ratio of Kd for binding affinity to Mycobacterium tuberculosis CysK1 to Kd for binding affinity to Mycobacterium tuberculosis CysM expressed in Escherichia coli strain BL21 (DE3)
[15] = target: T1, Cystathionine beta-synthase (Homo sapiens, UniProt P35520); experiment: Binding affinity to human CBS by PLP fluorescence-based screening assay
T1 sequence (P35520 whole entry): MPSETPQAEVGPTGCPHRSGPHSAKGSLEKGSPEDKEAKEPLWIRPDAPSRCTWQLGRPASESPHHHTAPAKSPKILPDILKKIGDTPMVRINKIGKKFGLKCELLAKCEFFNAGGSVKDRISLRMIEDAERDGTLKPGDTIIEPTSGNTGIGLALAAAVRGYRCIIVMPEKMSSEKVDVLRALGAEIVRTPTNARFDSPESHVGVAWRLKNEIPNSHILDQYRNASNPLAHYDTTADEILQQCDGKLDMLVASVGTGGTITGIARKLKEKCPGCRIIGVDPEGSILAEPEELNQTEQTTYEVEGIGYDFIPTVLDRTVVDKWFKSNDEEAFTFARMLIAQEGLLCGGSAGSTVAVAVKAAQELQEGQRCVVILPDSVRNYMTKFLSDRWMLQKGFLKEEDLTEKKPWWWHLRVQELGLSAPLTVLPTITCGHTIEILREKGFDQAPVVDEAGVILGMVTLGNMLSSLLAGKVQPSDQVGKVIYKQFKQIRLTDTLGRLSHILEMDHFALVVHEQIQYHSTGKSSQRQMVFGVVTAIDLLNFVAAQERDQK

[16] = Selectivity index, ratio of Kd for binding affinity to human CBS to Kd for binding affinity to Mycobacterium tuberculosis CysM expressed in Escherichia coli strain BL21 (DE3)
[17] = tested on: Mycobacterium tuberculosis; experiment: Selectivity index, ratio of Kd for binding affinity to Mycobacterium tuberculosis CysK2 to Kd for binding affinity to Mycobacterium tuberculosis CysM expressed in Escherichia coli strain BL21 (DE3)
[18] = Stability in presence of cysteine assessed as compound degradation incubated for 24 hrs by spectroscopy analysis; assay type: physicochemical
[19] = Stability in presence of cysteine assessed as compound degradation incubated for 24 hrs by HPLC analysis; assay type: physicochemical
[20] = Binding affinity to Mycobacterium tuberculosis CysK1 by PLP fluorescence-based screening assay

O=C(Nc1cccc(-c2nnn[nH]2)c1)Nc1ccc(Cl)c(Cl)c1
Kd [1]: Not Active | K [2]: > 20 min⁻¹

O=C(Nc1ccc(-c2cccc(Cl)c2Cl)cc1)Nc1cccc(C(=O)O)c1
Activity [3]: Non-Toxic | Activity [4]: Non-Toxic | Activity [5]: Non-Toxic | Activity [6]: Non-Toxic

CO[C@H]1/C=C/O[C@@]2(C)Oc3c(C)c(O)c4c(O)c(c(/C=N/N5CCN(C)CC5)c(O)c4c3C2=O)NC(=O)/C(C)=C\C=C\[C@H](C)[C@H](O)[C@@H](C)[C@@H](O)[C@@H](C)[C@H](OC(C)=O)[C@@H]1C [RIFAMPIN]
MIC [7]: 0.5 µM

CC(=O)c1ccc(NC(=O)Nc2cccc(C(=O)O)c2)cc1
pKd [1]: 3.96 | K [2]: > 20 min⁻¹

O=C(O)c1cccc(NS(=O)(=O)c2ccc(Cl)c(Cl)c2)c1
Kd [1]: Not Active | K [2]: > 20 min⁻¹

Cc1ccc(C(=O)Nc2cccc(C(=O)O)c2)cc1
Kd [1]: Not Active | K [2]: > 20 min⁻¹

O=C(O)c1cccc(NC(=S)Nc2ccc(Cl)cc2)c1
pKd [1]: < 3.52 | K [2]: > 20 min⁻¹

O=C(Nc1ccccc1)Nc1cccc(C(=O)O)c1
pKd [1]: 4.89 | Activity [8]: 2.6% | K [2]: 1.02 min⁻¹

O=C(Nc1ccc(Br)cc1)Nc1cccc(C(=O)O)c1
Activity [9]: inactive | Activity [3]: Non-Toxic | Activity [8]: 1.2% | Activity [4]: Non-Toxic | Activity [5]: Non-Toxic | pKd [10]: 5.85 | K [2]: 0.48 min⁻¹ | MIC [7]: 18.6 µM | Activity [6]: Non-Toxic

COc1ccc(NC(=O)Nc2cccc(C(=O)O)c2)cc1
Activity [9]: inactive | pKd [1]: 4.95 | Activity [8]: 9.9% | K [2]: 3.84 min⁻¹ | MIC [7]: 21.8 µM

O=C(Nc1cccc(C(=O)O)c1)Nc1ccc(Cl)c(Cl)c1
log(activity) ([9]; dose 10 µg/ml, time 7 day): 3 | Activity [11]: inactive | Activity [3]: Non-Toxic | pKd [12]: 4.52 | Activity [8]: 0.3% | Stabilty [13]: Unstable | Activity [4]: Non-Toxic | Activity [5]: Non-Toxic | pKd [10]: 6.49 | K [2]: 0.1 min⁻¹ | Ratio [14]: > 80 | pKd [15]: 4.03 | Ratio [16]: 300 | Ratio [17]: 15 | Stabilty [18]: Unstable | MIC [7]: 9.6 µM | Activity [6]: Non-Toxic | Stabilty [19]: Unstable | pKd [20]: 3.62
